Experiment [1] addresses T1, 3-hydroxy-3-methylglutaryl-coenzyme A reductase (Rattus norvegicus, UniProt P51639).
T1 sequence (P51639 whole entry): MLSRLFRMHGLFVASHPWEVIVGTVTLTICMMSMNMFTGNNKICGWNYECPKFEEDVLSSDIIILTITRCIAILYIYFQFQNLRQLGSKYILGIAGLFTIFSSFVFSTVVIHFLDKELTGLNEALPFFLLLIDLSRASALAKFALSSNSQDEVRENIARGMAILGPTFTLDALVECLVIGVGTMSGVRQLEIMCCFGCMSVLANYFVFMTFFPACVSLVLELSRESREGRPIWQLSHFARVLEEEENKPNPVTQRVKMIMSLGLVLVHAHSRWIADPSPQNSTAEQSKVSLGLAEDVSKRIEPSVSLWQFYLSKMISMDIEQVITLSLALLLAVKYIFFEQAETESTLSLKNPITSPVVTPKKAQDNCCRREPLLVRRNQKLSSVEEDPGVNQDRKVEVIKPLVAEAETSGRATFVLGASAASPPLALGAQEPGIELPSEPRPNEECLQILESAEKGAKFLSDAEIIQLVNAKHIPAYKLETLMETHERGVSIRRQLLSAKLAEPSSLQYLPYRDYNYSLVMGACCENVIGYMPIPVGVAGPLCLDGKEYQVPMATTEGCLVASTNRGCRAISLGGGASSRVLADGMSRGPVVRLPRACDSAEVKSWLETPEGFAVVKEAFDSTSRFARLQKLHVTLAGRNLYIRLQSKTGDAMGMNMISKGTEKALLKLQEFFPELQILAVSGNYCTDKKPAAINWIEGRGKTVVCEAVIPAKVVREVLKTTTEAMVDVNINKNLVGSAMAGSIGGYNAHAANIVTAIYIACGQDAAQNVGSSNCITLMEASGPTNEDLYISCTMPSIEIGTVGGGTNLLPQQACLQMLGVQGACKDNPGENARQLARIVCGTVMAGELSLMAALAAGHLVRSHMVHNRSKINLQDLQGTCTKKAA
Briefly: Inhibition of HMG-CoA reductase in rat liver microsomes. Also noted: species or system Microsome. (Microsomes from liver hold many membrane-bound enzymes, among them those of drug oxidation.)

The nature of experiment [2]: Inhibition of cholesterol synthesis in rat hepatocytes. In kind it is functional, cell-based. To be noted: Hepatocyte.
Another experiment deals with L6. Briefly: Inhibition of cholesterol synthesis in L6 myocytes. It counts as functional, cell-based. To be noted: Rattus norvegicus.
Experiment [3] relates to Hamster. The experiment can be described thus: Inhibition of cholesterol synthesis in hamster at 10 mg/kg, po after 3 to 5 hrs relative to control. In kind it is functional, Cricetinae. Further details: scale not given: the % may be the effect or the level left. In outline: (§1)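 Male Syrian Golden hamsters received a single oral 10 mg/kg dose. A bolus of sodium 14C-acetate was given at 2, 3 or 4 h post-dose, giving 2–4, 3–5 and 4–6 h windows. Label incorporated into plasma cholesterol was measured over the following 2 h. Results are reported as percent change in incorporation relative to vehicle-dosed animals.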

For experiment [4], the system named is Hamster. Briefly: Inhibition of cholesterol synthesis in hamster at 10 mg/kg, po after 2 to 4 hrs relative to control. It counts as functional, Cricetinae. Also noted: scale not given: the % may be the effect or the level left. In a few lines:
as §1

Broadly, the IC50 is the concentration at which inhibition is half-maximal.

SMILES strings stand for the structures.

For `CC(C)c1c(C(=O)N(C)Cc2cccc(Cl)c2)nn(-c2ccc(F)cc2)c1OC[C@@H](O)C[C@@H](O)CC(=O)O`, the concentration for half-maximal inhibition (IC50) was 8.3 nM in experiment [1], 1.8 nM in experiment [2] and 2120 nM in the experiment on L6. Further, the Activity in the experiment with Hamster [3] is on record as 0%.

Take `COCc1cccc(CNC(=O)c2nn(-c3ccc(F)cc3)c(OC[C@@H](O)C[C@@H](O)CC(=O)O)c2C(C)C)c1`: the IC50 in experiment [1] was 31 nM; in experiment [2], 1.1 nM; in the experiment on L6, 3600 nM. The Activity in the experiment on Hamster [3] is -6%.

For the molecule `CC(C)c1c(C(=O)N(C)Cc2ccccc2F)nn(-c2ccc(F)cc2)c1OC[C@@H](O)C[C@@H](O)CC(=O)O`, the IC50 in experiment [1] is 8.7 nM; in experiment [2], 3.2 nM; with L6, 11600 nM. Besides, the Activity in the experiment with Hamster [3] is reported as -4%.

In the case of `CC(C)c1c(C(=O)N2CCC[C@H](c3ccccc3)C2)nn(-c2ccc(F)cc2)c1CC[C@@H](O)C[C@@H](O)CC(=O)O`, the IC50 in experiment [1] amounted to 2.1 nM; in experiment [2] it was 0.28 nM; in the experiment on L6, 310 nM. For the same molecule, the Activity is listed as -78% with Hamster [4] and -57% with Hamster [3].

For the molecule `CC(C)c1c(C(=O)N(C)Cc2ccc(F)c(F)c2)nn(-c2ccc(F)cc2)c1OC[C@@H](O)C[C@@H](O)CC(=O)O`, the IC50 in experiment [1] is 5.7 nM; in experiment [2] it was 8 nM; in the experiment with L6 it was 4570 nM. Moreover, the Activity with Hamster [3] is on record as -5%.

As for `CC(C)c1c(C(=O)N(C)CC2CCCCC2)nn(-c2ccc(F)cc2)c1OC[C@@H](O)C[C@@H](O)CC(=O)O`, the IC50 in experiment [1] turned out to be 6.2 nM; in experiment [2], 1.3 nM; in the experiment on L6, 2510 nM. For the same molecule, the Activity in the experiment on Hamster [3] turned out to be 23%.
